What was measured:
[1] = target: T1, 5-hydroxytryptamine receptor 6 (Homo sapiens, UniProt P50406); test: Displacement of [3H]LSD from human cloned 5HT6 receptor expressed in HeLa cells; assay type: cell-based
Outline: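 Radioligand binding used human 5-HT6 receptor stably expressed in HeLa cells with [3H]LSD as the radioligand. Affinity is reported as Ki.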

[2] = target: T1, 5-hydroxytryptamine receptor 6; test: Agonist activity at human cloned 5HT6 receptor expressed in HeLa cells assessed as induction of adenylyl cyclase activity by RIA; assay type: functional, cell-based
Outline: (§1)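 Transfected HeLa cells expressing human 5-HT6 were washed with Krebs buffer and preincubated 5 min at 37 °C in Krebs with 500 µM IBMX. They were then stimulated 10 min at 37 °C with compound over 0.1–10000 nM. Agonist potency came from concentration–response curves, and percent efficacy was taken relative to a serotonin maximal response.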

[3] = target: T1, 5-hydroxytryptamine receptor 6; test: Agonist activity at human cloned 5HT6 receptor expressed in HeLa cells assessed as induction of adenylyl cyclase activity by RIA relative to serotonin; assay type: functional, cell-based; outline: as §1
[4] = target: 5-hydroxytryptamine receptor 2A (Homo sapiens, UniProt P28223); test: Displacement of [125I]DOI from human cloned 5HT2A receptor expressed in CHO cells; assay type: cell-based
Outline: (§2)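 Binding selectivity used stably expressed human receptors, 5-HT in CHO cells and dopamine in CHO-K1. Radioligands: [125I]DOI for 5-HT2A (agonist radioligand), [3H]-5-HT for 5-HT2C, [3H]LSD for 5-HT7, [3H]spiperone for D2, D3 and D4. Values are IC50 in nM.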

[5] = target: T2, 5-hydroxytryptamine receptor 2C (Homo sapiens, UniProt P28335); test: Displacement of [3H]5-HT from human cloned 5HT2C receptor expressed in CHO cells; assay type: cell-based; outline: as §2
T2 sequence (P28335 whole entry): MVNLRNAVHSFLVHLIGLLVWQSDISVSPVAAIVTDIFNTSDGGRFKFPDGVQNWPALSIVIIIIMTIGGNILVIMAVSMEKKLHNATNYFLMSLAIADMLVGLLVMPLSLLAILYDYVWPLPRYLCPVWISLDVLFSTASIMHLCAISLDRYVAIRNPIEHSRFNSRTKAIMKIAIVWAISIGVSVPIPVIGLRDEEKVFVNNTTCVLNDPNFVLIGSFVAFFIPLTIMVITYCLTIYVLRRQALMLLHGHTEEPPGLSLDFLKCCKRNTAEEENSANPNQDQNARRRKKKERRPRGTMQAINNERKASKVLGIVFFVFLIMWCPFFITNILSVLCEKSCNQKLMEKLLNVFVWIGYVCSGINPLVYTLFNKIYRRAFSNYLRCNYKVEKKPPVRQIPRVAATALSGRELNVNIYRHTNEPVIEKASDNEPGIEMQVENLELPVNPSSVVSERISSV

[6] = target: 5-hydroxytryptamine receptor 7 (Homo sapiens, UniProt P34969); test: Displacement of [3H]LSD from human cloned 5HT7 receptor expressed in CHO cells; assay type: cell-based; outline: as §2
D(2) dopamine receptor = D(2) dopamine receptor (Homo sapiens, UniProt P14416); test: Displacement of [3H]spiperone from human cloned dopamine D2 receptor expressed in CHO-K1 cells; assay type: cell-based; outline: as §2
D(3) dopamine receptor = D(3) dopamine receptor (Homo sapiens, UniProt P35462); test: Displacement of [3H]spiperone from human cloned dopamine D3 receptor expressed in CHO-K1 cells; assay type: cell-based; outline: as §2
D(4) dopamine receptor = target: T3, D(4) dopamine receptor (Homo sapiens, UniProt P21917); test: Displacement of [3H]spiperone from human cloned dopamine D4 receptor expressed in CHO-K1 cells; assay type: cell-based; outline: as §2
T3 sequence (P21917 whole entry): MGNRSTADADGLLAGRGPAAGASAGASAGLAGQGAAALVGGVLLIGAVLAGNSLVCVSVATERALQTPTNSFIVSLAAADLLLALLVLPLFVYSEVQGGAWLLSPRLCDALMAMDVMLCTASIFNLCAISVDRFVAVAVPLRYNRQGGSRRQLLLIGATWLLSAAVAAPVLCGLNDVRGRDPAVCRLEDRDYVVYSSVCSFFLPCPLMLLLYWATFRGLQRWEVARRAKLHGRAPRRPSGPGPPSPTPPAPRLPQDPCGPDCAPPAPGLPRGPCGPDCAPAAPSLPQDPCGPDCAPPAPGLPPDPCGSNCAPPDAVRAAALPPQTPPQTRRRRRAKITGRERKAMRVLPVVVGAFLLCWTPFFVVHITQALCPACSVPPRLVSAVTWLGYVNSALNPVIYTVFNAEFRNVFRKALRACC

[7] = target: T1, 5-hydroxytryptamine receptor 6; test: Antagonist activity at human cloned 5HT6 receptor expressed in HeLa cells assessed as inhibition of adenylyl cyclase activity by RIA; assay type: functional, cell-based
[8] = target: T1, 5-hydroxytryptamine receptor 6; test: Antagonist activity at human cloned 5HT6 receptor expressed in HeLa cells assessed as inhibition of adenylyl cyclase activity by RIA relative to serotonin; assay type: functional, cell-based
[9] = target: 5-hydroxytryptamine receptor 1B (Homo sapiens) (UniProt P28222); test: Displacement of [3H]5-HT from human cloned 5HT1B receptor expressed in CHO cells at 1 uM; assay type: cell-based
Outline: (§3)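 Human 5-HT1B, 5-HT1D and 5-HT1F receptors were stably expressed in CHO cells and labelled with [3H]-5-HT. Results are given as percent inhibition at a single 1 µM concentration.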

[10] = target: 5-hydroxytryptamine receptor 1D (Homo sapiens) (UniProt P28221); test: Displacement of [3H]5-HT from human cloned 5HT1D receptor expressed in CHO cells at 1 uM; assay type: cell-based; outline: as §3
[11] = target: T4, 5-hydroxytryptamine receptor 1F (Homo sapiens) (UniProt P30939); test: Displacement of [3H]5-HT from human cloned 5HT1F receptor expressed in CHO cells at 1 uM; assay type: cell-based; outline: as §3
T4 sequence (whole entry): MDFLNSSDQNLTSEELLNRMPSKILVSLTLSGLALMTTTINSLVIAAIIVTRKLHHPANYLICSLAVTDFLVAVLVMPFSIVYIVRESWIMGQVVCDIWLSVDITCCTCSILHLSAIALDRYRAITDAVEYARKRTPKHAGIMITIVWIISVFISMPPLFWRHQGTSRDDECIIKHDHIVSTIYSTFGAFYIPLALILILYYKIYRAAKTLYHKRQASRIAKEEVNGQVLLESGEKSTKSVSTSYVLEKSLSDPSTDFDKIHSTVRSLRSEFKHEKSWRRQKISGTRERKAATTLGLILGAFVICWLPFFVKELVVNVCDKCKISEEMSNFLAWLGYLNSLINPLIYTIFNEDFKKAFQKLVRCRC

Homo sapiens [12] = organism: Homo sapiens; test: Selectivity ratio of IC50 for human cloned 5HT1B receptor to human cloned 5HT6 receptor
Homo sapiens [13] = organism: Homo sapiens; test: Selectivity ratio of IC50 for human cloned 5HT1D receptor to human cloned 5HT6 receptor
Homo sapiens [14] = organism: Homo sapiens; test: Selectivity ratio of IC50 for human cloned 5HT1F receptor to human cloned 5HT6 receptor
Homo sapiens [15] = organism: Homo sapiens; test: Selectivity ratio of IC50 for human cloned 5HT2A receptor to human cloned 5HT6 receptor
Homo sapiens [16] = organism: Homo sapiens; test: Selectivity ratio of IC50 for human cloned 5HT2C receptor to human cloned 5HT6 receptor
Homo sapiens [17] = organism: Homo sapiens; test: Selectivity ratio of IC50 for human cloned 5HT7 receptor to human cloned 5HT6 receptor
Homo sapiens [18] = organism: Homo sapiens; test: Selectivity ratio of IC50 for human cloned dopamine D2 receptor to human cloned 5HT6 receptor
Homo sapiens [19] = organism: Homo sapiens; test: Selectivity ratio of IC50 for human cloned dopamine D3 receptor to human cloned 5HT6 receptor
Homo sapiens [20] = organism: Homo sapiens; test: Selectivity ratio of IC50 for human cloned dopamine D4 receptor to human cloned 5HT6 receptor

T1 sequence (P50406 whole entry): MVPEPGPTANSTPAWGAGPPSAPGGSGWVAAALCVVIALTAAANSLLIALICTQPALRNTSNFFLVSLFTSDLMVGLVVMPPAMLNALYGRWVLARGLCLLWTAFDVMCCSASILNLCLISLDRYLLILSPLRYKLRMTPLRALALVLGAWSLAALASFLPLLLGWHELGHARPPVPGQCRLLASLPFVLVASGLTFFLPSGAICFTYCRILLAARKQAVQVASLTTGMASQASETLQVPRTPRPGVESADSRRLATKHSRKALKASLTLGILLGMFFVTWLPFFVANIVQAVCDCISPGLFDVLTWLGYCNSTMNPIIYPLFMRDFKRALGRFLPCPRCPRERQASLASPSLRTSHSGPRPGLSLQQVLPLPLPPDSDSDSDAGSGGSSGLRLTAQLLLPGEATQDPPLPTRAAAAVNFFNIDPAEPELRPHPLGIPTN
Sequence of 5-hydroxytryptamine receptor 7 (P34969 whole entry): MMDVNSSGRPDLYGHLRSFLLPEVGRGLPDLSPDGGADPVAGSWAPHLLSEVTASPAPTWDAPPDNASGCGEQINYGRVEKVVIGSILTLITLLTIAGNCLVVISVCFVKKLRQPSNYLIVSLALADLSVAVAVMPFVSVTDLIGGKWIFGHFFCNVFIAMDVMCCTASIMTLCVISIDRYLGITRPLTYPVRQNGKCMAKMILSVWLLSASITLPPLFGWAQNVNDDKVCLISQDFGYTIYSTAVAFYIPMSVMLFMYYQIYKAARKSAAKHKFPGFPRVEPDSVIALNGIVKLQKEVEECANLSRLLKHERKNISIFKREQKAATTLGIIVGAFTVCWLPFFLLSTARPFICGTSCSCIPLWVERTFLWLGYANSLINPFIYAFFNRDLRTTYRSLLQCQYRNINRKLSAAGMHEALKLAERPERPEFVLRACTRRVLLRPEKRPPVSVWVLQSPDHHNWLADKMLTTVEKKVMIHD
Sequence of D(3) dopamine receptor (P35462 whole entry): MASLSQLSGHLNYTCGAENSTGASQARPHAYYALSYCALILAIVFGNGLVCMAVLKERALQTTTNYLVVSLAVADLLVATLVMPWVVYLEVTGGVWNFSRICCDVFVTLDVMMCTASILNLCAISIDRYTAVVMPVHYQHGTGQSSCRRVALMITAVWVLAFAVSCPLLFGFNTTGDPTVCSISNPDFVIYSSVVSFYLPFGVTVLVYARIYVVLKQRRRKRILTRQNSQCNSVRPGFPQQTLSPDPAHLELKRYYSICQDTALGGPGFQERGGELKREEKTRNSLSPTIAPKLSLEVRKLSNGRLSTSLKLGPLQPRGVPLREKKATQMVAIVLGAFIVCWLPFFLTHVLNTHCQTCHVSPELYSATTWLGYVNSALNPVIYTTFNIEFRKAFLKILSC
Sequence of D(2) dopamine receptor (P14416 whole entry): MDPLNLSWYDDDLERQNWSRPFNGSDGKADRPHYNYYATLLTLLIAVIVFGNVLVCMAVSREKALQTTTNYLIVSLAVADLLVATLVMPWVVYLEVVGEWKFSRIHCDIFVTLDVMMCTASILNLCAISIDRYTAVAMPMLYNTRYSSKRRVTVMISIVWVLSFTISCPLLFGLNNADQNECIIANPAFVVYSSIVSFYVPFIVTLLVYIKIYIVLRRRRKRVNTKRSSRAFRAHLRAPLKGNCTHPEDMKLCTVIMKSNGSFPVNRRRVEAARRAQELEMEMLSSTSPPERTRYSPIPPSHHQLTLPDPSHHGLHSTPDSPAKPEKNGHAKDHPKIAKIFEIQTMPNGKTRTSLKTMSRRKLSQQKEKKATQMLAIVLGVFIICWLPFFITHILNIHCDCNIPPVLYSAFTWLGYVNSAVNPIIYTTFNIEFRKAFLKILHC
Sequence of 5-hydroxytryptamine receptor 2A (P28223 whole entry): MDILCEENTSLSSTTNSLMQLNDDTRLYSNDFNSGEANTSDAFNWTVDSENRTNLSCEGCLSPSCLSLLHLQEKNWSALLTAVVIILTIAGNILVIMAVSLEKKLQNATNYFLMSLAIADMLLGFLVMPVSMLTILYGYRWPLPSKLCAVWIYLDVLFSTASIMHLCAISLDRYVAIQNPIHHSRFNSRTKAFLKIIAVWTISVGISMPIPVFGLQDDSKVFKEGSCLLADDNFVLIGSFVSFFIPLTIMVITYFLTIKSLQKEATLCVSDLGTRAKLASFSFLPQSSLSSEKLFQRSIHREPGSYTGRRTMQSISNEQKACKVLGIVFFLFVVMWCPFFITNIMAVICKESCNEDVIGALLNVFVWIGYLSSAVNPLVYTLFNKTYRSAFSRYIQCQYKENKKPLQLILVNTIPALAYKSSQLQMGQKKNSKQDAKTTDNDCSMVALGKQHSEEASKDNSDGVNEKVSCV
Sequence of 5-hydroxytryptamine receptor 1D (Homo sapiens) (P28221 whole entry): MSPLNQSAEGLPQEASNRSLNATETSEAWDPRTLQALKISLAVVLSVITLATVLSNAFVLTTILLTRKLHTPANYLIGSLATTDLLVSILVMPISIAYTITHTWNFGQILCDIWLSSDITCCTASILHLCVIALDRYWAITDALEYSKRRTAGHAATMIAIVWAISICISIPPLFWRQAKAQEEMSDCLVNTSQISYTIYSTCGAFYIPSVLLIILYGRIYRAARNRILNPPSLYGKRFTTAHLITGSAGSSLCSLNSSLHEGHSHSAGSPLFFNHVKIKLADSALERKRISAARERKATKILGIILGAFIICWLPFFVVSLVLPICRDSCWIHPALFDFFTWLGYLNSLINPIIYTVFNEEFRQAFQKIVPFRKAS
Sequence of 5-hydroxytryptamine receptor 1B (Homo sapiens) (P28222 whole entry): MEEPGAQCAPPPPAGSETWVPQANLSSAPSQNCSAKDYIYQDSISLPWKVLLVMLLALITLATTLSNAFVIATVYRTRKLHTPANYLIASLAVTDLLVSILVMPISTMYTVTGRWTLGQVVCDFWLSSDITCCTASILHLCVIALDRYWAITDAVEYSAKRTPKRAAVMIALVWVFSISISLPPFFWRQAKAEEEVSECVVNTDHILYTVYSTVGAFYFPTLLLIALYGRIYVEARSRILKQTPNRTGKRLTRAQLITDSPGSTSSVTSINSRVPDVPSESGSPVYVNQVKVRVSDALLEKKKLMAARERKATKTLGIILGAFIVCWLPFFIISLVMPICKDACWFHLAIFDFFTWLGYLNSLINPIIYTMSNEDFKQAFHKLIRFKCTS

Compound | Ki [1] [nM] | EC50 [2] [nM] | Emax [3] [%] | IC50 [7] [nM] | Imax [8] [%] | further results
CN(C)CCn1cc(S(=O)(=O)c2c(Cl)nc3sccn23)c2cccnc21 | 0.9 | 120 | 71 | – | – | –
CN(C)CCn1cc(S(=O)(=O)c2ccccc2)c2cccnc21 | – | 25 | 94 | – | – | –
CN(C)CCn1cc(S(=O)(=O)c2ccccc2)c2ccccc21 | – | 366 | 63 | – | – | –
CN(C)CCn1cc(S(=O)(=O)c2c(Cl)cccc2Cl)c2cccnc21 | – | 31 | 66 | – | – | –
NCCn1cc(S(=O)(=O)c2cccc3ccccc23)c2cccnc21 | 1.6 | 63 | 65 | – | – | –
NCCn1cc(S(=O)(=O)c2ccc(F)cc2)c2cccnc21 | – | 166 | 100 | – | – | –
NCCn1cc(S(=O)(=O)c2cccc(Cl)c2)c2cccnc21 | 2 | 18 | 94 | – | – | IC50 [4]: 11 nM; IC50 [5]: 44 nM; IC50 [6]: 1360 nM; IC50 (D(2) dopamine receptor): > 5000 nM; IC50 (D(3) dopamine receptor): > 5000 nM; IC50 (D(4) dopamine receptor): > 5000 nM
CNCCn1cc(S(=O)(=O)c2cccc(Cl)c2)c2cccnc21 | – | – | – | 8.3 | 100 | –
CNCCn1cc(S(=O)(=O)c2cccc(F)c2)c2cccnc21 | – | – | – | 6.2 | 93 | –
CNCCn1cc(S(=O)(=O)c2c(Cl)nc3sccn23)c2cccnc21 | 0.9 | – | – | 5.4 | 89 | –
NCCn1cc(S(=O)(=O)c2ccccc2C(F)(F)F)c2cccnc21 | 2.1 | 85 | 97 | – | – | –
CN(C)CCn1cc(S(=O)(=O)c2cccc(Cl)c2)c2cccnc21 | 2.3 | 15 | 86 | – | – | inhibition [9]: 46%; inhibition [10]: 10%; inhibition [11]: 29%; IC50 [4]: 131 nM; IC50 [5]: 477 nM; IC50 [6]: 1220 nM; IC50 (D(2) dopamine receptor): > 5000 nM; IC50 (D(3) dopamine receptor): > 5000 nM; IC50 (D(4) dopamine receptor): > 5000 nM; Ratio IC50 (Homo sapiens [12]): > 50; Ratio IC50 (Homo sapiens [13]): > 50; Ratio IC50 (Homo sapiens [14]): > 50; Ratio IC50 (Homo sapiens [15]): > 50; Ratio IC50 (Homo sapiens [16]): > 50; Ratio IC50 (Homo sapiens [17]): > 50; Ratio IC50 (Homo sapiens [18]): > 50; Ratio IC50 (Homo sapiens [19]): > 50; Ratio IC50 (Homo sapiens [20]): > 50
CN(C)CCn1cc(S(=O)(=O)c2cc(Cl)ccc2Cl)c2cccnc21 | 11.7 | – | – | 15 | 97 | –
